We go through six compounds from ChEMBL document CHEMBL3046885, “Toxicity of (+)- and (-)-gossypol to the plant pathogen, Rhizoctonia solani” (2002).

Test [1] has as its system Rhizoctonia solani. Briefly: Antifungal activity against Rhizoctonia solani J-1 after 4 to 5 days. In kind it is functional. A digest of the protocol:
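Mycelial suspension of strain J-1 (grown 3-4 days at 26-28 °C in potato dextrose broth with rifampicin, macerated in buffered defined medium, pH 6.3, 125 mM glucose). Mixed 1:1 with compound in medium/DMSO; 12 wells per concentration, DMSO controls. Incubated 48 h at 26-28 °C in dark, then plated on PDA and scored visually after 4-5 days. LD100 is the lowest concentration giving no growth. At least three assays.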

Test [2] has as its system Rhizoctonia solani. Briefly: Antifungal activity against Rhizoctonia solani J-1 after 72 hr by turbimetric assay. In kind it is functional. The settings on record: read-out: ED50 (the source's name). A digest of the protocol:
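Sieved macerated mycelium of strain J-1 was held 10 h in buffered defined medium (pH 6.3, 125 mM glucose), then mixed 1:1 with compound in medium/DMSO. Ten wells per concentration; DMSO control. Incubated at 26-28 °C in dark. OD750 was read from 72 h, every 12 h, until control OD reached 0.065-0.100. ED50 came from fractional effect versus concentration. Three plates per experiment, at least four experiments.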

Several values for one entry are separate records, joined by “and”; a condition that tells them apart may be missing. Equal values may be shown once.

For `Cc1cc2c(C(C)C)c(O)c(O)c(C=O)c2c(O)c1-c1c(C)cc2c(C(C)C)c(O)c(O)c(C=O)c2c1O` [GOSSYPOL], in the test on Rhizoctonia solani [1], the LD100 is greater than 106 µM. For the same compound, the EC50 in the test on Rhizoctonia solani [2] (Rhizoctonia solani, J-1, 72 h) is 25.1 µM; in the test on Rhizoctonia solani [2], 24.3 µM and 23.9 µM.

`COc1cc(O)c2c(C=O)c(O)c(O)c(C(C)C)c2c1` [HEMIGOSSYPOL-6-METHYL ETHER] came in with an LD100 in the test with Rhizoctonia solani [1] of 55 µM. The EC50 in the test with Rhizoctonia solani [2] (Rhizoctonia solani, J-1, 72 h) amounted to 13.1 µM.

Turning to `COc1c(C)cc2c3c(c(O)c(O)c(C(C)C)c13)CO2` [DESOXHEMIGOSSYPOL-6-METHYL ETHER], the LD100 in the test on Rhizoctonia solani [1] is 40 µM. The EC50 with Rhizoctonia solani [2] (Rhizoctonia solani, J-1, 72 h) was 2.52 µM.

In the case of `CC1=Cc2cccc(C)c2C(=O)C1=O` [O-HIBISCANONE], the LD100 in the test with Rhizoctonia solani [1] is 27 µM. Further, the EC50 with Rhizoctonia solani [2] (Rhizoctonia solani, J-1, 72 h) is 3.76 µM.

In turn, `Cc1cc(O)c2c(C=O)c(O)c(O)c(C(C)C)c2c1` [HEMIGOSSYPOL] displayed an LD100 in the test on Rhizoctonia solani [1] of 77 µM. Further, the EC50 in the test on Rhizoctonia solani [2] (Rhizoctonia solani, J-1, 72 h) was found to be 21.4 µM.

Take `Cc1cc2c3c(c(O)c(O)c(C(C)C)c3c1)CO2` [DESOXYHEMIGOSSYPOL]: in the test with Rhizoctonia solani [1], the LD100 amounted to 41 µM. Further, the EC50 with Rhizoctonia solani [2] (Rhizoctonia solani, J-1, 72 h) is 3.52 µM.
